# Laboratory results from ChEMBL document CHEMBL1926589, “2-Anilinonicotinyl linked 2-aminobenzothiazoles and [1,2,4]triazolo[1,5-b] [1,2,4]benzothiadiazine conjugates as potential mitochondrial apoptotic inducers” (Bioorg Med Chem, 2011).
# The source made the active and inactive calls. The calls are words filed in the database; no cut-off is given here.
# Assays:
# HL-60 [1] = experiment: Induction of apoptosis in human HL60 cells assessed as caspase3 activation using DEVD-AFC as substrate at 1 uM after 24 hrs by fluorimetry relative to control; type: functional
# In short: (§1)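 HL-60 cells (2 x 10^6) treated 24 h, washed and lysed. Caspase-3, -8 and -9 activities in lysates measured fluorometrically with a commercial caspase fluorescent assay kit. Two independent experiments, each in duplicate.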
# OVCAR-5 = experiment: Growth inhibition of human OVCAR5 cells at 10 uM by sulforhodamine B assay; type: functional; conditions: read-out: GI
# In short: (§2)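 Single-dose 10 µM screen by sulforhodamine B assay, reported as percent inhibition of cell proliferation. Cells grown in medium with 10% heat-inactivated FBS at 37 °C, 5% CO2, and treated at about 70% confluence or in log phase. Compounds dissolved in DMSO; controls received vehicle (<0.5% v/v).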
# CV-1 = experiment: Growth inhibition of african green monkey CV1 cells after 48 hrs by MTT assay; type: cell-based; conditions: Chlorocebus aethiops, CV-1, 48 h
# SiHa [2] = experiment: Growth inhibition of human SiHa cells after 48 hrs by MTT assay; type: functional, cell-based
# HL-60 [3] = experiment: Induction of apoptosis in human HL60 cells assessed as nuclear fragmentation at 1 uM after 24 hrs by DAPI staining-based fluorescence microscopy; type: functional, cell-based
# In short: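 HL-60 or PC-3 cells treated at 1 µM for 24 h. Air-dried smears fixed in methanol at −20 °C for 20 min and stained with DAPI (1 µg/mL) for 20 min at room temperature in the dark. Mounted in 90% glycerol/PBS and examined by fluorescence microscopy for nuclear morphology.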
# HL-60 [4] = experiment: Cell cycle arrest in human HL60 cells assessed as accumulation at sub-G0 phase measuring DNA damage at 1 uM after 24 hrs using propidium iodide staining by flow cytometry (reference value: 1%); type: functional
# In short: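 HL-60 cells (1 x 10^5 per 1.5 mL) treated 24 h, then fixed in 70% cold ethanol at −20 °C overnight. RNase digestion (400 µg/ml) at 37 °C for 45 min, then propidium iodide (10 µg/ml) for 30 min. Flow cytometry on 10,000 events, FL2-A vs FL2-W, with doublet discrimination. Sub-G0 (hypodiploid) peak taken as apoptotic cells. Mean ± SD of three independent experiments.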
# A549 = experiment: Growth inhibition of human A549 cells at 10 uM by sulforhodamine B assay; type: functional; conditions: read-out: GI; in short: as §2
# SiHa [5] = experiment: Growth inhibition of human SiHa cells at 10 uM by sulforhodamine B assay; type: functional; conditions: read-out: GI; in short: as §2
# HL-60 [6] = experiment: Induction of apoptosis in human HL60 cells assessed as caspase8 activation using IETD-AFC as substrate at 1 uM after 24 hrs by fluorimetry relative to control; type: functional; in short: as §1
# [7] = Therapeutic ratio of IC50 for african green monkey CV1 cells to IC50 for human HL60 cells; type: ADME, cell-based, HL-60; conditions: CV1 cells and HL60 cells, read-out: Ratio IC50
# SW-620 = experiment: Growth inhibition of human SW620 cells at 10 uM by sulforhodamine B assay; type: functional; conditions: read-out: GI; in short: as §2
# HL-60 [8] = experiment: Induction of apoptosis in human HL60 cells assessed as early apoptotic cells at 1 uM after 24 hrs using Annexin V-FITC and propidium iodide staining by flow cytometry relative to control; type: functional
# In short: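 HL-60 cells (1 x 10^5 per 1.5 mL) treated 24 h, washed twice in PBS and stained in binding buffer with annexin V-FITC and PI. Flow cytometry with FITC in FL-1 (530 nm) and PI in FL-2 (585 nm), using quadrant statistics: lower right taken as apoptotic, upper right as post-apoptotic necrotic. Representative of three independent experiments.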
# HL-60 [9] = experiment: Induction of apoptosis in human HL60 cells assessed as PARP cleavage at 1 uM after 24 hrs by Western blotting; type: functional, cell-based
# In short: (§3)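 HL-60 cells treated 24 h and lysed in RIPA buffer on ice; protein measured by Bradford against a BSA standard. 50 µg resolved by SDS-PAGE and transferred to PVDF, blocked in 5% milk/TBST, then primary antibodies 1:1000 for 2 h and HRP secondary 1:1000 for 1 h. ECL detection with β-actin as loading control; bands quantified by densitometry.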
# HL-60 [10] = experiment: Inhibition of Bcl-2 expression in human HL60 cells at 1 uM after 24 hrs by Western blotting; type: functional, cell-based; in short: as §3
# HL-60 [11] = experiment: Growth inhibition of human HL60 cells after 48 hrs by MTT assay; type: functional, cell-based; conditions: HL-60, 48 h
# HL-60 [12] = experiment: Induction of apoptosis in human HL60 cells assessed as DNA ladder formation at 1 uM after 24 hrs by agarose gel electrophoresis; type: functional, cell-based
# In short: (§4)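 Cells treated 24 h, then 2 x 10^6 cells lysed (Triton X-100 buffer, pH 8.0) with RNase at 37 °C for 90 min and proteinase-K at 50 °C for 1 h. DNA phenol/chloroform-extracted and ethanol-precipitated, then run on 1.8% agarose at 50 V for 1.5 h in TAE. Ladders viewed under UV.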
# HL-60 [13] = experiment: Induction of apoptosis in human HL60 cells at 0.5 uM after 48 hrs by scanning electron microscopy; type: functional, cell-based
# In short: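 HL-60 cells at 2 x 10^5/ml in 10% FCS medium exposed to 0.5 or 1 µM for 6–48 h; DMSO vehicle controls. Cells fixed in 2.5% glutaraldehyde in 0.1 M phosphate (pH 7.2) at 4 °C for 1 h, post-fixed in 1% OsO4 and ethanol-dehydrated. Critical-point dried, gold-coated, and imaged by SEM at 40 kV.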
# HeLa = experiment: Induction of apoptosis in human HeLa cells assessed as DNA ladder formation at 10 uM after 24 hrs by agarose gel electrophoresis; type: functional, cell-based; in short: as §4
smiles,measurement,setting,value
O=C(Nc1nc2ccc([N+](=O)[O-])cc2s1)c1cccnc1Nc1cc(F)c(F)c(F)c1,fold change (FC),HL-60 [1],2
same,inhibition of growth at 10 µM,OVCAR-5,52%
same,IC50,CV-1,> 100 µM
same,IC50,SiHa [2],36 µM
same,Activity,HL-60 [3],Active
same,Activity,HL-60 [4],94%
same,inhibition of growth at 10 µM,A549,27%
same,inhibition of growth at 10 µM,SiHa [5],70%
same,fold change (FC),HL-60 [6],2
same,selectivity ratio,[7],> 1250
same,inhibition of growth at 10 µM,SW-620,70%
same,Activity,HL-60 [8],15%
same,Activity,HL-60 [9],Active
same,inhibition,HL-60 [10],inactive
same,IC50,HL-60 [11],0.08 µM
same,Activity,HL-60 [12],Active
same,Activity,HL-60 [13],inactive
same,Activity,HeLa,inactive
